# Assay results gathered from unrelated publications.
# Protocols differ between the studies behind these lines.
# Target: Beta-adrenergic receptor kinase 1 (GRK2, Homo sapiens, UniProt P25098)
# Residues used in one study (P25098 1-689): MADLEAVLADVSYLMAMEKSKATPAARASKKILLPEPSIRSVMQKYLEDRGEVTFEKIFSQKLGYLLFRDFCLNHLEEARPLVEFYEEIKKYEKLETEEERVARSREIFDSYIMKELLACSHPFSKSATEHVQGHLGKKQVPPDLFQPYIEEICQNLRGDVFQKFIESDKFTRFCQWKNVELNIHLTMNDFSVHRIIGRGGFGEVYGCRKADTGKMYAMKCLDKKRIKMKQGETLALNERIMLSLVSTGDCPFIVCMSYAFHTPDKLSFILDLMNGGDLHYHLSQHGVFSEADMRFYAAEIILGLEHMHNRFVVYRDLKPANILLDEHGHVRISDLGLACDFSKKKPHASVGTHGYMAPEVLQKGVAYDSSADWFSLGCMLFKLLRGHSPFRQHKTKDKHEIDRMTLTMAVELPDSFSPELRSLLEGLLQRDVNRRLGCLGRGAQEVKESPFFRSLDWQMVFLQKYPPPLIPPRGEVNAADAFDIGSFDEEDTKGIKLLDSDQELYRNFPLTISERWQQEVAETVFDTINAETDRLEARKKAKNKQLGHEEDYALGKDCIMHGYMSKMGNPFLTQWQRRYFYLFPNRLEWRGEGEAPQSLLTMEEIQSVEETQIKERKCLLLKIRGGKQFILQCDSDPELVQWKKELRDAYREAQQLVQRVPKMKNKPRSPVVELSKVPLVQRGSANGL
read-out,technique,tested at,remaining binding,Compound
binding,competition with immobilised ligand,1 µM,100%,O=C(Nc1c[nH]nc1C(=O)NC1CCNCC1)c1cc(F)cc(F)c1
cell-free assay,competition with immobilised ligand,1 µM,100%,Cc1c(NC(=O)c2cc(C(N)=O)nc3cc(F)ccc23)c(C(F)(F)F)nn1Cc1ccc(C(C)(C)C)cc1
binding,competition with immobilised ligand,1 µM,48%,c1cnn2ncc(-c3ccnc(N4CCC45COC5)n3)c2c1
binding,competition with immobilised ligand,1 µM,88%,COc1cnc(Nc2cccc(S(N)(=O)=O)c2)nc1N1CCN(c2ccccc2)CC1
binding,competition with immobilised ligand,1 µM,57%,C[C@@H]1CCN(c2nccc(-c3cnn4ncccc34)n2)C1
cell-free assay,competition with immobilised ligand,1 µM,71.8%,CCCCN(CCCC)C(=O)CN1C[C@H](c2cc(OC)c3c(c2)OCO3)[C@@H](C(=O)O)[C@@H]1CC(C)(C)CCC
binding,competition with immobilised ligand,1 µM,56%,Cc1cnc(Nc2ccc(C(=O)N3CCC(N4CCCC4)CC3)cc2)nc1-c1cc2ccccc2s1
binding,competition with immobilised ligand,0.1 µM,67%,C[C@@H](c1ccc(-n2cnc3c(N)ncnc32)cc1)N1CCc2nn(C)c(Cc3ccccc3)c2C1=O
cell-free assay,competition with immobilised ligand,5 µM,100%,COc1ncc2cc3ccccc3nc2c1C#N
binding,competition with immobilised ligand,1 µM,98%,O=C(c1ccc(Nc2ncc(Cl)c(-c3ccc(Cl)s3)n2)cc1)N1CCC(N2CCCC2)CC1
cell-free assay,competition with immobilised ligand,1 µM,92%,CO[C@@H](C)c1c(Nc2ccc([C@@H](N(C)C(=O)C3CCS(=O)(=O)CC3)C(F)(F)F)cc2)cnc2cc(Cl)nn12
binding,competition with immobilised ligand,1 µM,74%,CN(C)c1nccc(-c2cnn3ncccc23)n1
binding,competition with immobilised ligand,1 µM,100%,O=C(c1ccc(Nc2nccc(-c3cc4ccccc4s3)n2)cc1)N1CCC(N2CCCC2)CC1
cell-free assay,competition with immobilised ligand,1 µM,84%,COc1ccc2c(c1)O[C@H](c1ccc(OC)c(OC)c1)C[C@@H]2NC(=O)C1(c2ccc3c(c2)OC(F)(F)O3)CC1
binding,,1 µM,50%,Cc1cnn2ncc(-c3ccnc(N(C)C)n3)c2c1
binding,competition with immobilised ligand,1 µM,92%,CNC(=O)[C@@H]1CC[C@@H](n2c(-c3ccc4cnccc4c3)nc3ccc(C(=O)NCc4cccc(C(N)=O)c4)cc32)C1
cell-free assay,competition with immobilised ligand,1 µM,85%,CO[C@H]1CC[C@H](CNc2ccc(S(=O)(=O)NC(=O)c3ccc(N4CCN(CC5=C(c6ccc(Cl)cc6)CC(C)(C)CC5)CC4)cc3Oc3cnc4[nH]ccc4c3)cc2[N+](=O)[O-])CC1
binding,,1 µM,82%,N[C@@H]1CCN(c2nccc(-c3cnn4ncccc34)n2)C1
cell-free assay,competition with immobilised ligand,1 µM,100%,Cc1nc(Cc2cccc(C(F)(F)F)c2)sc1-c1ccc(C(N)=O)nc1
binding,competition with immobilised ligand,1 µM,88%,CN(C)c1ncc(F)c(-c2cnn3ncccc23)n1
